Laboratory results as given in ChEMBL document CHEMBL3856209, “Novel pyrazolopyridine derivatives as potential angiogenesis inhibitors: Synthesis, biological evaluation and transcriptome-based mechanistic analysis” (Eur J Med Chem, 2016).

Legend:
Type in all cases: functional, Homo sapiens
[1] = system: HUVEC; assay: Effect on ZWINT gene expression in serum-starved HUVEC after 24 hrs by microarray analysis relative to control
Method in brief: (§1)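 Confluent serum-starved HUVEC (primary, pooled from 3–5 donors, passage ≤4) treated with 2 μM compound or DMSO vehicle in 2.5% FBS for 6 h or 24 h. Total RNA hybridized to Illumina Human-HT12 arrays, background-corrected, vst-transformed and rsn-normalized. Differential expression versus DMSO by moderated paired t-test (p < 0.05, |log2 fold change| > 0.5).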

[2] = system: HUVEC; assay: Effect on MAP1B gene expression in serum-starved HUVEC after 24 hrs by microarray analysis relative to control
Method in brief: (§2)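 Serum-starved confluent HUVEC (pooled from 3–5 donors, passage ≤4) were treated with 2 μM compound or vehicle in 2.5% FBS for 6 h or 24 h, and total RNA was isolated. Hybridization was on Illumina Human-HT12. Data were processed with bgAdjust, vst and rsn normalization. Changes versus DMSO were called by moderated paired t-test at p < 0.05 and |log2 fold change| > 0.5.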

[3] = system: HUVEC; assay: Effect on RHOB gene expression in serum-starved HUVEC after 24 hrs by microarray analysis relative to control
[4] = system: HUVEC; assay: Effect on MIR181A2HG gene expression in serum-starved HUVEC after 24 hrs by microarray analysis relative to control; method in brief: as §2
[5] = system: HUVEC; assay: Effect on RETSAT gene expression in serum-starved HUVEC after 24 hrs by microarray analysis relative to control
[6] = system: HUVEC; assay: Effect on RNA18S5 gene expression in serum-starved HUVEC after 24 hrs by microarray analysis relative to control
[7] = system: HUVEC; assay: Effect on IL10 gene expression in serum-starved HUVEC after 6 hrs by microarray analysis relative to control
Method in brief: (§3)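 Confluent, serum-starved HUVEC (pooled from 3–5 donors, passage ≤4) treated with 2 μM compound or vehicle with 2.5% FBS for 6 h or 24 h. Total RNA hybridized to Illumina Human-HT12 arrays. Data were background-corrected, vst-transformed and rsn-normalized. Hits called by moderated paired t-test versus DMSO-treated cells, p < 0.05 and log2 fold change >|0.5|.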

[8] = system: HUVEC; assay: Effect on ANGPT2 gene expression in serum-starved HUVEC after 6 hrs by microarray analysis relative to control
Method in brief: (§4)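 Serum-starved confluent HUVEC treated with 2 μM compound or DMSO in 2.5% FBS for 6 h or 24 h; RNA hybridized to Illumina Human-HT12 arrays. Data background-corrected, vst-transformed and rsn-normalized. Differential probes called by moderated paired t-test (limma) at p < 0.05 and log2 fold change >|0.5| vs DMSO.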

[9] = system: HUVEC; assay: Effect on CYBA gene expression in serum-starved HUVEC after 6 hrs by microarray analysis relative to control; method in brief: as §1
[10] = system: HUVEC; assay: Effect on NSDHL gene expression in serum-starved HUVEC after 24 hrs by microarray analysis relative to control
[11] = system: HUVEC; assay: Effect on RACGAP1 gene expression in serum-starved HUVEC after 6 hrs by microarray analysis relative to control
[12] = system: HUVEC; assay: Effect on CYP4X1 gene expression in serum-starved HUVEC after 6 hrs by microarray analysis relative to control; method in brief: as §3
[13] = system: HUVEC; assay: Effect on HJURP gene expression in serum-starved HUVEC after 24 hrs by microarray analysis relative to control; method in brief: as §3
[14] = system: HUVEC; assay: Effect on INSIG1 gene expression in serum-starved HUVEC after 6 hrs by microarray analysis relative to control; method in brief: as §3
[15] = system: HUVEC; assay: Effect on FAM212A gene expression in serum-starved HUVEC after 6 hrs by microarray analysis relative to control; method in brief: as §1
[16] = system: HUVEC; assay: Effect on BHLHE40 gene expression in serum-starved HUVEC after 6 hrs by microarray analysis relative to control; method in brief: as §4
[17] = system: HUVEC; assay: Effect on GINS2 gene expression in serum-starved HUVEC after 6 hrs by microarray analysis relative to control; method in brief: as §3
[18] = system: HUVEC; assay: Effect on NR2F1 gene expression in serum-starved HUVEC after 6 hrs by microarray analysis relative to control; method in brief: as §2
[19] = system: HUVEC; assay: Effect on VCAM1 gene expression in serum-starved HUVEC after 24 hrs by microarray analysis relative to control
[20] = system: HUVEC; assay: Effect on HJURP gene expression in serum-starved HUVEC after 6 hrs by microarray analysis relative to control
[21] = system: HUVEC; assay: Effect on COL4A3BP gene expression in serum-starved HUVEC after 24 hrs by microarray analysis relative to control; method in brief: as §1
[22] = system: HUVEC; assay: Effect on CD46 gene expression in serum-starved HUVEC after 6 hrs by microarray analysis relative to control; method in brief: as §4
[23] = system: HUVEC; assay: Effect on LSS gene expression in serum-starved HUVEC after 6 hrs by microarray analysis relative to control
[24] = system: HUVEC; assay: Effect on BHLHE40 gene expression in serum-starved HUVEC after 24 hrs by microarray analysis relative to control; method in brief: as §4
[25] = system: HUVEC; assay: Effect on ATP1B1 gene expression in serum-starved HUVEC after 6 hrs by microarray analysis relative to control; method in brief: as §4
[26] = system: HUVEC; assay: Effect on FAM213A gene expression in serum-starved HUVEC after 6 hrs by microarray analysis relative to control; method in brief: as §1
[27] = system: HUVEC; assay: Effect on AIF1 gene expression in serum-starved HUVEC after 24 hrs by microarray analysis relative to control; method in brief: as §4
[28] = system: HUVEC; assay: Effect on EGR1 gene expression in serum-starved HUVEC after 24 hrs by microarray analysis relative to control; method in brief: as §3
[29] = system: HUVEC; assay: Effect on ALDOC gene expression in serum-starved HUVEC after 6 hrs by microarray analysis relative to control; method in brief: as §4
[30] = system: HUVEC; assay: Effect on PRR11 gene expression in serum-starved HUVEC after 6 hrs by microarray analysis relative to control; method in brief: as §2
[31] = system: HUVEC; assay: Effect on ANKRD1 gene expression in serum-starved HUVEC after 24 hrs by microarray analysis relative to control; method in brief: as §4
[32] = system: HUVEC; assay: Effect on TK1 gene expression in serum-starved HUVEC after 6 hrs by microarray analysis relative to control
[33] = system: HUVEC; assay: Effect on CYP26B1 gene expression in serum-starved HUVEC after 6 hrs by microarray analysis relative to control; method in brief: as §3
[34] = system: HUVEC; assay: Effect on SPDL1 gene expression in serum-starved HUVEC after 6 hrs by microarray analysis relative to control
[35] = system: HUVEC; assay: Effect on EMCN gene expression in serum-starved HUVEC after 6 hrs by microarray analysis relative to control; method in brief: as §1
[36] = system: HUVEC; assay: Effect on TM4SF18 gene expression in serum-starved HUVEC after 24 hrs by microarray analysis relative to control
[37] = system: HUVEC; assay: Effect on RNU1-1 gene expression in serum-starved HUVEC after 6 hrs by microarray analysis relative to control
[38] = system: HUVEC; assay: Effect on COL8A1 gene expression in serum-starved HUVEC after 6 hrs by microarray analysis relative to control; method in brief: as §3
[39] = system: HUVEC; assay: Effect on CCL8 gene expression in serum-starved HUVEC after 24 hrs by microarray analysis relative to control; method in brief: as §1
[40] = system: HUVEC; assay: Effect on CD68 gene expression in serum-starved HUVEC after 24 hrs by microarray analysis relative to control; method in brief: as §4
[41] = system: HUVEC; assay: Effect on ASAP1 gene expression in serum-starved HUVEC after 6 hrs by microarray analysis relative to control; method in brief: as §1

Q: What does the source list for `COc1ccc(Cn2nc(-c3ccccc3)c3cc(Cl)nc(N4CCNCC4)c32)cc1`?
A: log2FC [1]: -0.5572; log2FC [2]: -0.053; log2FC [3]: 0.5108

Q: `COc1ccc(Cn2nc(-c3ccccc3)c3cc(Nc4ccc(N5CCN(C)CC5)cc4)nc(N4CCNCC4)c32)cc1` was tested. Which log2FC [4] did it give?
A: Its log2FC is 0.5287.

Q: And the log2FC [5]?
A: Its log2FC is -0.5409.

Q: What about the log2FC [6] of the same compound?
A: The log2FC was 0.5309.

Q: What about the log2FC [7] of the same compound?
A: The log2FC was 0.4049.

Q: `COc1ccc(Cn2nc(-c3ccccc3)c3cc(Nc4ccc(N5CCN(C)CC5)cc4)nc(N4CCN(C)CC4)c32)cc1` was tested. Which “fold change (FC)” value [8] did it give?
A: The value was 0.2528.

Q: What about the “fold change (FC)” value [9] of the same compound?
A: The value was 0.1437.

Q: And the log2FC [10]?
A: Its log2FC is 1.1565.

Q: And the log2FC [11]?
A: Its log2FC is -0.171.

Q: And the “fold change (FC)” value [12]?
A: Its value is 0.4504.

Q: What about the log2FC [13] of the same compound?
A: Its log2FC is -0.6338.

Q: What about the “fold change (FC)” value [14] of the same compound?
A: The value was 1.0454.

Q: What about the “fold change (FC)” value [15] of the same compound?
A: The value was 0.129.

Q: And the “fold change (FC)” value [16]?
A: Its value is 0.7182.

Q: And the log2FC [17]?
A: The log2FC was -0.1389.

Q: And the log2FC [18]?
A: Its log2FC is -0.2125.

Q: What about the log2FC [19] of the same compound?
A: The log2FC was -0.7052.

Q: And the “fold change (FC)” value [20]?
A: The value was -0.1528.

Q: And the “fold change (FC)” value [21]?
A: The value was -0.1456.

Q: What about the “fold change (FC)” value [22] of the same compound?
A: The value was 0.3593.

Q: What about the “fold change (FC)” value [23] of the same compound?
A: Its value is 0.4912.

Q: And the log2FC [24]?
A: Its log2FC is 0.6018.

Q: What about the “fold change (FC)” value [25] of the same compound?
A: The value was 0.237.

Q: And the “fold change (FC)” value [26]?
A: Its value is -0.0934.

Q: What about the log2FC [27] of the same compound?
A: Its log2FC is -0.7905.

Q: What about the log2FC [28] of the same compound?
A: The log2FC was 0.5707.

Q: And the “fold change (FC)” value [29]?
A: Its value is 0.067.

Q: And the log2FC [30]?
A: Its log2FC is 0.0749.

Q: What about the log2FC [31] of the same compound?
A: The log2FC was 0.2203.

Q: What about the log2FC [32] of the same compound?
A: The log2FC was -0.2736.

Q: What about the log2FC [33] of the same compound?
A: Its log2FC is -0.3941.

Q: What about the log2FC [34] of the same compound?
A: Its log2FC is 0.1139.

Q: What about the “fold change (FC)” value [35] of the same compound?
A: The value was 0.2035.

Q: What about the log2FC [36] of the same compound?
A: The log2FC was 0.5978.

Q: And the “fold change (FC)” value [37]?
A: Its value is -0.6255.

Q: What about the “fold change (FC)” value [38] of the same compound?
A: Its value is 0.2137.

Q: What about the “fold change (FC)” value [39] of the same compound?
A: The value was -0.7427.

Q: What about the log2FC [40] of the same compound?
A: The log2FC was -0.8363.

Q: And the “fold change (FC)” value [41]?
A: The value was 0.6103.
